Values after ≈ are worked out from the molar mass of the structure shown. Active and inactive are the calls of the source. The rule behind the calls is not given here.
How the values were obtained:
[1] = system: Bacillus anthracis; assay: Antibacterial activity against Bacillus anthracis at 1mM by almar blue dye reduction assay; format: functional, organism-based
[2] = system: Bacillus cereus; assay: Antibacterial activity against Bacillus cereus at 1 mM by almar blue dye reduction assay; format: functional, organism-based
Outline: (§1)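 Single-point primary screen at 1 mM using Alamar Blue dye reduction as the growth read-out.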

[3] = system: Bacillus subtilis; assay: Antibacterial activity against Bacillus subtilis at 1 mM by almar blue dye reduction assay; format: functional, organism-based; outline: as §1
[4] = system: Staphylococcus aureus; assay: Antibacterial activity against Staphylococcus aureus at 1 mM by almar blue dye reduction assay; format: functional, organism-based; outline: as §1
[5] = system: Escherichia coli; assay: Antibacterial activity against Escherichia coli at 1 mM by almar blue dye reduction assay; format: functional, organism-based; outline: as §1
[6] = system: Pseudomonas aeruginosa; assay: Antibacterial activity against Pseudomonas aeruginosa at 1 mM by almar blue dye reduction assay; format: functional, organism-based; outline: as §1
[7] = system: Candida albicans; assay: Antifungal activity against Candida albicans at 1 mM by almar blue dye reduction assay; format: functional, organism-based; outline: as §1
[8] = system: Cryptococcus neoformans; assay: Antifungal activity against Cryptococcus neoformans at 1 mM by almar blue dye reduction assay; format: functional, organism-based; outline: as §1
[9] = system: Saccharomyces cerevisiae; assay: Antifungal activity against Saccharomyces cerevisiae at 1 mM by almar blue dye reduction assay; format: functional, organism-based; outline: as §1
[10] = system: Bacillus anthracis; assay: Antibacterial activity against Bacillus anthracis by almar blue dye reduction assay; format: functional
[11] = system: Bacillus cereus; assay: Antibacterial activity against Bacillus cereus by almar blue dye reduction assay; format: functional
Outline: (§2)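 Compounds advanced from the 1 mM screen were tested over a dilution series, with a top concentration of 1 mM, using Alamar Blue dye reduction. MIC is the lowest concentration with no dye reduction. Where inhibition was partial with some growth at the top concentration, the value is reported as '>'.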

[12] = system: Bacillus subtilis; assay: Antibacterial activity against Bacillus subtilis by almar blue dye reduction assay; format: functional; outline: as §2
[13] = system: Staphylococcus aureus; assay: Antibacterial activity against Staphylococcus aureus by almar blue dye reduction assay; format: functional; outline: as §2
[14] = system: Cryptococcus neoformans; assay: Antifungal activity against Cryptococcus neoformans at by almar blue dye reduction assay; format: functional; outline: as §2
[15] = system: Saccharomyces cerevisiae; assay: Antifungal activity against Saccharomyces cerevisiae by almar blue dye reduction assay; format: functional; outline: as §2
[16] = system: Candida albicans; assay: Antifungal activity against Candida albicans by almar blue dye reduction assay; format: functional; outline: as §2
[17] = system: Escherichia coli; assay: Antibacterial activity against Escherichia coli by almar blue dye reduction assay; format: functional; outline: as §2
[18] = system: Pseudomonas aeruginosa; assay: Antimicrobial activity against Pseudomonas aeruginosa by almar blue dye reduction assay; format: functional; outline: as §2

**Q.** What does the source list for `C[C@H](C[C@@H]1CC[C@H]([C@@H](C)C(=O)N2CCN(CC3CCCO3)CC2)O1)n1cc(C#Cc2cccc3ccccc23)nn1` (some centres undefined)?
**A.** Activity [1]: inactive; Activity [2]: inactive; Activity [3]: inactive; Activity [4]: inactive; Activity [5]: inactive; Activity [6]: inactive; Activity [7]: inactive; Activity [8]: inactive; Activity [9]: inactive; MIC [10]: 263 µg/mL (≈ 473 µM); MIC [11]: 260 µg/mL (≈ 468 µM); MIC [12]: 790 µg/mL (≈ 1420 µM)

**Q.** For `C[C@H](C[C@@H]1CC[C@H]([C@@H](C)C(=O)N(C)Cc2ccccc2)O1)n1cc(C#Cc2ccccn2)nn1`, which Activity [2] is on record?
**A.** inactive

**Q.** What about the Activity [3] of the same compound?
**A.** inactive

**Q.** And the Activity [4]?
**A.** inactive

**Q.** And the Activity [5]?
**A.** inactive

**Q.** What about the Activity [6] of the same compound?
**A.** inactive

**Q.** What about the Activity [7] of the same compound?
**A.** inactive

**Q.** What about the Activity [8] of the same compound?
**A.** inactive

**Q.** What about the Activity [9] of the same compound?
**A.** inactive

**Q.** And the MIC [10]?
**A.** > 430 µg/mL

**Q.** With `CCCCN(CC#Cc1cn([C@H](C)C[C@@H]2CC[C@H]([C@@H](C)C(=O)N(C)Cc3ccccc3)O2)nn1)CCCC` as the compound, how does the Activity [5] read?
**A.** inactive

**Q.** And the Activity [6]?
**A.** inactive

**Q.** And the Activity [7]?
**A.** inactive

**Q.** What about the Activity [9] of the same compound?
**A.** inactive

**Q.** And the MIC [10]?
**A.** 500 µg/mL (≈ 958 µM)

**Q.** What about the MIC [11] of the same compound?
**A.** 250 µg/mL (≈ 479 µM)

**Q.** What about the MIC [12] of the same compound?
**A.** 250 µg/mL (≈ 479 µM)

**Q.** What about the MIC [13] of the same compound?
**A.** 500 µg/mL (≈ 958 µM)

**Q.** And the MIC [14]?
**A.** 250 µg/mL (≈ 479 µM)

**Q.** Which results are given for `CCCCCC#Cc1cn([C@H](C)C[C@@H]2CC[C@H]([C@@H](C)C(=O)N(C)Cc3ccccc3)O2)nn1`?
**A.** Activity [3]: inactive; Activity [4]: inactive; Activity [5]: inactive; Activity [6]: inactive; Activity [7]: inactive; MIC [10]: 430 µg/mL (≈ 954 µM); MIC [11]: 640 µg/mL (≈ 1420 µM); MIC [14]: 430 µg/mL (≈ 954 µM); MIC [15]: 430 µg/mL (≈ 954 µM)

**Q.** For `C[C@H](C[C@@H]1CC[C@H]([C@@H](C)C(=O)N(C)Cc2ccccc2)O1)n1cc(C#CCN(C)CCc2ccccc2)nn1`, which Activity [5] is on record?
**A.** inactive

**Q.** And the Activity [6]?
**A.** inactive

**Q.** And the Activity [7]?
**A.** inactive

**Q.** What about the Activity [9] of the same compound?
**A.** inactive

**Q.** And the MIC [10]?
**A.** 250 µg/mL (≈ 474 µM)

**Q.** And the MIC [11]?
**A.** 250 µg/mL (≈ 474 µM)

**Q.** What about the MIC [12] of the same compound?
**A.** 250 µg/mL (≈ 474 µM)

**Q.** What about the MIC [13] of the same compound?
**A.** 500 µg/mL (≈ 947 µM)

**Q.** And the MIC [14]?
**A.** 500 µg/mL (≈ 947 µM)

**Q.** `CCN(CC)C(=O)[C@H](C)[C@H]1CC[C@@H](C[C@@H](C)n2cc(C#CCOc3cccc(OC)c3OC)nn2)O1` was tested. Which Activity [1] did it give?
**A.** inactive

**Q.** What about the Activity [2] of the same compound?
**A.** inactive

**Q.** What about the Activity [3] of the same compound?
**A.** inactive

**Q.** And the Activity [4]?
**A.** inactive

**Q.** And the Activity [5]?
**A.** inactive

**Q.** What about the Activity [6] of the same compound?
**A.** inactive

**Q.** And the Activity [7]?
**A.** inactive

**Q.** What about the Activity [9] of the same compound?
**A.** inactive

**Q.** And the MIC [14]?
**A.** 480 µg/mL (≈ 963 µM)

**Q.** Which Activity [4] does the source give for `C[C@H](C[C@@H]1CC[C@H]([C@@H](C)C(=O)N2CCN(CC3CCCO3)CC2)O1)n1cc(C#CCOc2cccc(-c3ccccc3)c2)nn1` (some centres undefined) here?
**A.** inactive

**Q.** And the Activity [5]?
**A.** inactive

**Q.** What about the Activity [6] of the same compound?
**A.** inactive

**Q.** What about the MIC [10] of the same compound?
**A.** > 590 µg/mL

**Q.** What about the MIC [11] of the same compound?
**A.** 150 µg/mL (≈ 245 µM)

**Q.** What about the MIC [12] of the same compound?
**A.** 880 µg/mL (≈ 1440 µM)

**Q.** And the MIC [16]?
**A.** 590 µg/mL (≈ 964 µM)

**Q.** What about the MIC [14] of the same compound?
**A.** 290 µg/mL (≈ 474 µM)

**Q.** What about the MIC [15] of the same compound?
**A.** 290 µg/mL (≈ 474 µM)

**Q.** `CCOC(=O)C#Cc1cn([C@H](C)CC2CCC([C@@H](C)C(=O)N3CCN(CC4CCCO4)CC3)O2)nn1` (single isomer, unassigned) was tested. Which MIC [17] did it give?
**A.** 120 µg/mL (≈ 239 µM)

**Q.** And the MIC [10]?
**A.** > 480 µg/mL

**Q.** And the MIC [11]?
**A.** 240 µg/mL (≈ 478 µM)

**Q.** And the MIC [12]?
**A.** 240 µg/mL (≈ 478 µM)

**Q.** What about the MIC [13] of the same compound?
**A.** 120 µg/mL (≈ 239 µM)

**Q.** And the MIC [18]?
**A.** 480 µg/mL (≈ 957 µM)

**Q.** What about the MIC [16] of the same compound?
**A.** 240 µg/mL (≈ 478 µM)

**Q.** What about the MIC [14] of the same compound?
**A.** 480 µg/mL (≈ 957 µM)

**Q.** What about the MIC [15] of the same compound?
**A.** 240 µg/mL (≈ 478 µM)

**Q.** What does the source list for `C[C@H](C[C@@H]1CC[C@H]([C@@H](C)C(=O)N(C)Cc2ccccc2)O1)n1cc(C#CCC2CCCC2)nn1`?
**A.** Activity [3]: inactive; Activity [4]: inactive; Activity [5]: inactive; Activity [6]: inactive; Activity [7]: inactive; MIC [10]: 440 µg/mL (≈ 951 µM); MIC [11]: 440 µg/mL (≈ 951 µM); MIC [14]: 219 µg/mL (≈ 473 µM); MIC [15]: 220 µg/mL (≈ 476 µM)

Source: ChEMBL document CHEMBL1155099, “Natural products in parallel synthesis: triazole libraries of nonactic acid” (2008)
